Results from ChEMBL document CHEMBL1158335, “Synthesis and evaluation of some new benzimidazole derivatives as potential antimicrobial agents” (2009).
Activity calls are given as the source filed them. No cut-off for these calls is given here.

Columns and labels:
Escherichia coli [1] = test: Antibacterial activity against Escherichia coli ATCC 25922 at 1 ug/ml after 24 hrs; format: functional, organism-based
Method in brief: (§1)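 Organisms grown overnight at 37 °C in buffered glucose broth. A loopful (5 mm diameter) was added to buffered glucose broth containing the test compound and incubated at 37 °C for 24 h. Growth was scored against the untreated control as total inhibition, poor, medium or confluent growth.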

Escherichia coli [2] = test: Antibacterial activity against Escherichia coli ATCC 25922 at 200 ug/ml after 24 hrs; format: functional, organism-based; method in brief: as §1
Bacillus subtilis [3] = test: Antibacterial activity against Bacillus subtilis MTCC 121 at 100 ug/ml after 24 hrs; format: functional, organism-based; method in brief: as §1
Escherichia coli [4] = test: Antibacterial activity against Escherichia coli ATCC 25922 at 500 ug/ml after 24 hrs; format: functional, organism-based; method in brief: as §1
Aspergillus flavus = test: Antifungal activity against Aspergillus flavus AIIMS isolate at 30 ug/ml by cup-plate agar diffusion method; format: functional; conditions: for zone of inhibition at 30 µg/mL: read-out: DIZ
Method in brief: (§2)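 Cup-plate agar diffusion assay against the fungal strains, with amphotericin B as the reference standard.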

Bacillus subtilis [5] = test: Antibacterial activity against Bacillus subtilis MTCC 121 at 1 ug/ml after 24 hrs; format: functional, organism-based; method in brief: as §1
Aspergillus niger = test: Antifungal activity against Aspergillus niger AIIMS isolate at 30 ug/ml by cup-plate agar diffusion method; format: functional; conditions: for zone of inhibition at 30 µg/mL: read-out: DIZ; method in brief: as §2
Bacillus subtilis [6] = test: Antibacterial activity against Bacillus subtilis MTCC 121 after 24 hrs; format: functional
Bacillus subtilis [7] = test: Antibacterial activity against Bacillus subtilis MTCC 121 at 500 ug/ml after 24 hrs; format: functional, organism-based; method in brief: as §1
Candida albicans = test: Antifungal activity against Candida albicans MTCC 1637 at 30 ug/ml by cup-plate agar diffusion method; format: functional; conditions: for zone of inhibition at 30 µg/mL: read-out: DIZ; method in brief: as §2
Escherichia coli [8] = test: Antibacterial activity against Escherichia coli ATCC 25922 at 10 ug/ml after 24 hrs; format: functional, organism-based; method in brief: as §1
Bacillus subtilis [9] = test: Antibacterial activity against Bacillus subtilis MTCC 121 at 10 ug/ml after 24 hrs; format: functional, organism-based; method in brief: as §1
Escherichia coli [10] = test: Antibacterial activity against Escherichia coli ATCC 25922 after 24 hrs; format: functional
Bacillus subtilis [11] = test: Antibacterial activity against Bacillus subtilis MTCC 121 at 200 ug/ml after 24 hrs; format: functional, organism-based; method in brief: as §1
Escherichia coli [12] = test: Antibacterial activity against Escherichia coli ATCC 25922 at 100 ug/ml after 24 hrs; format: functional, organism-based; method in brief: as §1

MIC (Bacillus subtilis [6]) | MIC (Escherichia coli [10]) | Compound | inhibition (Escherichia coli [1]) | inhibition (Escherichia coli [2]) | inhibition (Bacillus subtilis [3]) | inhibition (Escherichia coli [4]) | zone of inhibition at 30 µg/mL (Aspergillus flavus) [mm] | inhibition (Bacillus subtilis [5]) | zone of inhibition at 30 µg/mL (Aspergillus niger) [mm] | Activity (Bacillus subtilis [7]) | zone of inhibition at 30 µg/mL (Candida albicans) [mm] | inhibition (Escherichia coli [8]) | inhibition (Bacillus subtilis [9]) | inhibition (Bacillus subtilis [11]) | inhibition (Escherichia coli [12]) | diameter of the inhibition zone (DIZ) (Aspergillus flavus) | diameter of the inhibition zone (DIZ) (Aspergillus niger) | Activity (Bacillus subtilis [6]) | diameter of the inhibition zone (DIZ) (Candida albicans) | Activity (Bacillus subtilis [11])
inactive | inactive | Cc1nc2ccccc2n1Cc1nnc(/N=C/c2cccc(O)c2)s1 | inactive | inactive | inactive | inactive | 10 | inactive | 10 | inactive | 22 | inactive | inactive | inactive | inactive | – | – | – | – | –
– | inactive | Cc1cccc(/C=N/c2nnc(Cn3c(C)nc4ccccc43)s2)c1 | inactive | inactive | inactive | inactive | – | inactive | – | inactive | – | inactive | inactive | – | inactive | inactive | inactive | inactive | inactive | inactive
inactive | inactive | Cc1nc2ccccc2n1Cc1nnc(N2C(=O)C(Cl)C2c2ccc(Cl)cc2)s1 (stereo not given) | inactive | inactive | inactive | inactive | – | inactive | – | inactive | – | inactive | inactive | inactive | inactive | inactive | inactive | – | inactive | –
inactive | inactive | COc1ccccc1C1C(Cl)C(=O)N1c1nnc(Cn2c(C)nc3ccccc32)s1 (stereo not given) | inactive | inactive | inactive | inactive | < 10 | inactive | < 10 | inactive | < 10 | inactive | inactive | inactive | inactive | – | – | – | – | –
inactive | inactive | Cc1cccc(C2C(Cl)C(=O)N2c2nnc(Cn3c(C)nc4ccccc43)s2)c1 (stereo not given) | inactive | inactive | inactive | inactive | – | inactive | – | inactive | – | inactive | inactive | inactive | inactive | inactive | inactive | – | inactive | –
inactive | inactive | COc1ccccc1/C=N/c1nnc(Cn2c(C)nc3ccccc32)s1 | inactive | inactive | inactive | inactive | 16 | inactive | 16 | inactive | 10 | inactive | inactive | inactive | inactive | – | – | – | – | –
